From ChEMBL document CHEMBL4014344, “Discovery of the Soluble Guanylate Cyclase Stimulator Vericiguat (BAY 1021189) for the Treatment of Chronic Heart Failure” (J Med Chem, 2017)

How the values were obtained:
[1] = Efflux ratio of apparent permeability in human Caco2 cells; assay type: ADME, cell-based; settings: Caco-2
Outline: (§1)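 Caco-2 cells grown 14−16 d on inserts. Compound dissolved in DMSO and diluted to final 2 μM in HBSS with glucose (19.9 mM) and HEPES (9.8 mM). Added apically (A−B) or basolaterally, incubated 2 h at 37 °C. Both compartments analysed by LC-MS to calculate Papp. Efflux ratio = Papp B−A/Papp A−B. Lucifer yellow monolayer integrity check.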

[2] = Apparent permeability across apical to basolateral side in human Caco2 cells at 2 uM after 2 hrs by LC-MS analysis; assay type: ADME, cell-based; settings: Caco-2; outline: as §1
[3] = Clearance in rat hepatocytes at 1 uM up to 90 mins by LC-MS/MS analysis; assay type: ADME, cell-based, Hepatocyte
Outline: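 Rat hepatocytes at 1 × 10^6 viable cells/mL (trypan blue-corrected) in Williams' medium E, 1 μM substrate, MeCN ≤1%, 37 °C, pH 7.4. Sampled at 2−90 min, quenched with MeCN, analysed by LC-MS/MS.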

[4] = molecular target: T1, Guanylate cyclase soluble subunit alpha-1 (Rattus norvegicus) (UniProt P19686); assay: Stimulation of rat recombinant sGCalpha1 subunit expressed in CHO cells using alpha-[32P]GTP as substrate assessed as >=3 fold increase in [32P]cGMP formation after 10 mins by radioimmunoassay; assay type: cell-based
T1 sequence (whole entry): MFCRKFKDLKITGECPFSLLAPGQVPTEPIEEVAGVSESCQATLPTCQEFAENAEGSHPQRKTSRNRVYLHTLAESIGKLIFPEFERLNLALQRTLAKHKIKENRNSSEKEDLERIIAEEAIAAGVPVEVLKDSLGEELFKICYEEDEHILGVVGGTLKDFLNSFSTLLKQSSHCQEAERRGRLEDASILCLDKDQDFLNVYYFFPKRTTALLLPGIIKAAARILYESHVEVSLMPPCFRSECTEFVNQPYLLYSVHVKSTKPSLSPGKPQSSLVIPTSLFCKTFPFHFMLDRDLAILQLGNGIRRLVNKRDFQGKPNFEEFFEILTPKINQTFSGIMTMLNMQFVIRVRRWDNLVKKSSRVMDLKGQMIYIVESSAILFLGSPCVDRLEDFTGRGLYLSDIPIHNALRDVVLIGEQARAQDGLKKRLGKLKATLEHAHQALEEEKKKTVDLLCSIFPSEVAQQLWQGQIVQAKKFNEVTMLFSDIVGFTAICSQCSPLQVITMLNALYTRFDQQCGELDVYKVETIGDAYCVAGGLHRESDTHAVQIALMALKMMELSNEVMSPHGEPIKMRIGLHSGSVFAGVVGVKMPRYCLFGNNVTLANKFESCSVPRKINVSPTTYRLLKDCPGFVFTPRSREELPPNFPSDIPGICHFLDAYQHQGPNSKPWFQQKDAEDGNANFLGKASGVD

[5] = Clearance in iv dosed Wistar rat blood after 24 hrs by LC-MS analysis; assay type: ADME, organism-based; settings: whole blood
Outline: (§2)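 Male Wistar rats and female beagle dogs. iv in plasma/DMSO (rat) or H2O/PEG 400/EtOH (dog). Oral gavage in H2O/PEG 400/EtOH for both. Rats jugular-catheterised ≥1 d before dosing. Usually >10 blood samples, at least two after 24 h. Plasma quantified by LC-MS with internal standard. CL, t1/2, Vss and F calculated from plasma curves. Blood clearance via blood/plasma ratio (20 min blood incubation).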

Saphenous artery [6] = assay: Vasorelaxant activity in normal Chinchilla rabbit saphenous artery ring administered at the beginning of the last resting period of 28 mins; assay type: functional; settings: Oryctolagus cuniculus
Saphenous artery [7] = assay: Vasorelaxant activity in nirate-tolerant Chinchilla rabbit saphenous artery ring administered at the beginning of the last resting period of 28 mins in presence of sorbide dinitrate; assay type: functional; settings: Oryctolagus cuniculus
[8] = Terminal half life in iv dosed Beagle dog blood after 24 hrs by LC-MS analysis; assay type: ADME, organism-based, Canis lupus familiaris; settings: whole blood, read-out: beta t1/2 (converted); outline: as §2
[9] = Oral bioavailability in Beagle dog administered via oral gavage after 24 hrs by LC-MS analysis; assay type: ADME, organism-based, Canis lupus familiaris; settings: in vivo; outline: as §2
[10] = Plasma clearance in iv dosed Beagle dog after 24 hrs by LC-MS analysis; assay type: ADME, organism-based, Canis lupus familiaris
Outline: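 Female beagle dogs were dosed iv in an H2O/PEG 400/EtOH formulation. Blood was collected into heparinized tubes, and plasma was obtained by centrifugation at 1000g and stored at −20 °C if needed. Drug was quantified by LC-MS (selected ion monitoring or high-resolution) against an internal standard. Clearance was calculated from the plasma concentration–time course.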

[11] = Volume of distribution at steady state in iv dosed Beagle dog after 24 hrs by LC-MS analysis; assay type: ADME, organism-based, Canis lupus familiaris; settings: in vivo, read-out: Vdss; outline: as §2
[12] = Terminal half life in iv dosed Wistar rat blood after 24 hrs by LC-MS analysis; assay type: ADME, organism-based; settings: whole blood, read-out: beta t1/2 (converted); outline: as §2
[13] = Volume of distribution at steady state in iv dosed Wistar rat after 24 hrs by LC-MS analysis; assay type: ADME, organism-based; settings: in vivo, read-out: Vdss; outline: as §2
[14] = Oral bioavailability in Wistar rat administered via oral gavage after 24 hrs by LC-MS analysis; assay type: ADME, organism-based; settings: in vivo; outline: as §2
[15] = Clearance in iv dosed Beagle dog blood after 24 hrs by LC-MS analysis; assay type: ADME, organism-based, Canis lupus familiaris; settings: whole blood; outline: as §2

Row | SMILES | CLhep predicted at 1 µM [3] [mL/min/kg] | MEC [4] [µM] | further results
1 | Nc1nc(-c2nn(Cc3ccccc3F)c3ncccc23)nc(N)c1NC(=O)OC1CCC1 | 23.3 | 0.2 | efflux ratio [1]: 25; Papp A→B at 2 h, 2 µM [2]: 2.3 ×10⁻⁶ cm/s
2 | COC(=O)Nc1c(N)nc(-c2nc(Cc3ccccc3F)c3ncccn23)nc1N |  | 1.7 | clearance [5]: 30 mL/min/kg
3 | Nc1nc(-c2nn(Cc3ccccc3F)c3ncccc23)nc(N)c1N1C[C@H](C(F)(F)F)OC1=O |  | 0.2 | 
4 | COC(=O)Nc1c(N)nc(-n2nc(Cc3ccccc3F)c3ncccc32)nc1N | < 1.67 | 1.2 | clearance [5]: 16.7 mL/min/kg
5 | COC(=O)N(CC(F)(F)F)c1c(N)nc(-c2nn(Cc3ccccc3F)c3ncccc23)nc1N | 15 | 0.1 | 
6 | CC(C)OC(=O)Nc1c(N)nc(-c2nn(Cc3ccccc3F)c3ncccc23)nc1N | 15 | 0.8 | 
7 | COC(=O)N(CC(F)F)c1c(N)nc(-c2nn(Cc3ccccc3F)c3ncccc23)nc1N | 6.67 | 0.1 | 
8 | Nc1nc(-c2nn(Cc3ccccc3F)c3ncccc23)nc(N)c1NC(=O)OCC1CC1 | 23.3 | 0.2 | 
9 | COC(=O)N(CCO)c1c(N)nc(-c2nn(Cc3ccccc3F)c3ncccc23)nc1N | 61.7 | 0.3 | 
10 | Nc1nc(-c2nn(Cc3ccccc3F)c3ncccc23)nc(N)c1NC(=O)OC1COC1 | 1.67 | 2.3 | efflux ratio [1]: 74; Papp A→B at 2 h, 2 µM [2]: 0.2 ×10⁻⁶ cm/s
11 | CC1(C)CN(c2c(N)nc(-c3nn(Cc4ccccc4F)c4ncccc34)nc2N)C(=O)O1 | 21.7 | 0.2 | 
12 | O=[N+]([O-])OCC(CO[N+](=O)[O-])O[N+](=O)[O-] [NITROGLYCERIN] |  |  | IC50 (Saphenous artery [6]): 1.9 nM; IC50 (Saphenous artery [7]): 9.6 nM
13 | Nc1nc(-c2nn(Cc3ccccc3F)c3ncccc23)nc(N)c1N1C[C@@H](C(F)(F)F)OC1=O | 26.7 | 0.03 | 
14 | COC(=O)N(Cc1cccc(F)c1)c1c(N)nc(-c2nn(Cc3ccccc3F)c3ncccc23)nc1N | 53.3 | 0.2 | 
15 | COC(=O)N(C)c1c(N)nc(-c2nn(Cc3ccccc3F)c3ncccc23)nc1N [RIOCIGUAT] | 3.33 | 0.03 | half-life [8]: 2.4 h; bioavailability [9]: 79%; clearance [10]: 5 mL/min/kg; Vd [11]: 0.7 L/kg; half-life [12]: 1.4 h; Vd [13]: 1.2 L/kg; clearance [5]: 21.7 mL/min/kg; bioavailability [14]: 46%
16 | COC(=O)N(Cc1ccccc1F)c1c(N)nc(-c2nn(Cc3ccccc3F)c3ncccc23)nc1N | 53.3 | 0.1 | 
17 | CCN(C(=O)OC)c1c(N)nc(-c2nn(Cc3ccccc3F)c3ncccc23)nc1N | 11.7 | 0.2 | 
18 | COC(=O)Nc1c(N)nc(-c2nn(Cc3ccccc3F)c3ncccc23)nc1N | 1.67 | 0.3 | efflux ratio [1]: 5; Papp A→B at 2 h, 2 µM [2]: 7.9 ×10⁻⁶ cm/s
19 | COC(=O)Nc1c(N)nc(-c2nc(Cc3ccccc3F)n3ncccc23)nc1N | < 1.67 | 0.7 | half-life [8]: 1.8 h; clearance [10]: 15 mL/min/kg; Vd [11]: 2 L/kg; half-life [12]: 0.5 h; Vd [13]: 0.3 L/kg; clearance [5]: 15 mL/min/kg; bioavailability [14]: 37%
20 | Nc1nc(-c2nn(Cc3ccccc3F)c3ncccc23)nc(N)c1NC(=O)OCC(F)(F)F | 35 | 0.2 | 
21 | COC(=O)Nc1c(N)nc(-n2nc(Cc3ccccc3F)c3ncc(F)cc32)nc1N | 1.67 | 0.5 | half-life [8]: 4.1 h; bioavailability [9]: 56%; Vd [11]: 1 L/kg; half-life [12]: 1.5 h; clearance [15]: 3.33 mL/min/kg; Vd [13]: 0.5 L/kg; clearance [5]: 5 mL/min/kg; bioavailability [14]: 26%
22 | COC(=O)Nc1c(N)nc(-c2nn(Cc3ccccc3F)c3nnccc23)nc1N | < 1.67 | 2 | clearance [5]: 63.3 mL/min/kg
23 | Nc1nc(-c2nn(Cc3ccccc3F)c3ncccc23)nc(N)c1N1CCOC1=O | 6.67 | 0.3 | 
24 | COC(=O)N(Cc1ccc(F)cc1)c1c(N)nc(-c2nn(Cc3ccccc3F)c3ncccc23)nc1N | 40 | 0.7 | 
